Laboratory results published in ChEMBL document CHEMBL3826914, “Selective photodepletion of malignant T cells in extracorporeal photopheresis with selenorhodamine photosensitizers” (Bioorg Med Chem, 2016).
The source made the active and inactive calls. The calls are words filed in the database; no cut-off is given here.

Legend:
HuT78 [1] = assay: Phototoxicity in GFP expressing human HUT78 cells co-cultured with human PBMC cells assessed as cell survival at 7.5 x 10^-8 M preincubated 20 mins in photosensitizer media followed by growth in photosensitizer-free media for 30 mins measured 18 hrs after exposure to 5 J/cm2 irradiation by FACS analysis; type: functional; conditions: HuT78, light or radiation study, read-out: Survival
Procedure, shortened: (§1)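 Non-stimulated PBMCs from healthy donors (Ficoll-separated) were mixed 5:1 with GFP-transfected, sorted (>98%) HUT-78 cells. Cells took up 7.5×10^-8 M photosensitizer for 20 min, then spent 30 min in dye-free medium. They were exposed to 5 J cm^-2 light (600 nm LED) with rotation at 180 rpm. Survival was gated by FACS (GFP, CD3, CD4, CD8) 18 h later versus non-irradiated controls. Triplicate; mean ± SEM.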

ABCB1 [2] = assay: Permeability from basolateral to apical side in dog MDCK2-MDR1 cells expressing ABCB1 at 5 uM after 30 mins in absence of compound 15 by LC-MS/MS analysis; type: ADME, cell-based, Canis lupus familiaris, MDCK-II; conditions: MDCK-MDR1, read-out: permeability
Procedure, shortened: (§2)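 MDR1-transfected MDCKII cells (passage 16–42) were seeded at 50,000 cells cm^-2 on Transwell filters and used on day 6. Monolayers were rinsed in DPBS with 10^-2 M HEPES, pH 7.4, at 37 °C. They were preincubated 30 min in 4.3 mg/mL BSA/DPBSH with or without 5×10^-6 M P-gp inhibitor. 5 μM dye was added apically or basolaterally and samples taken after 1 h at 37 °C with nutation. Quantitation was by LC-MS/MS; P_passive is the mean of P_AB and P_BA under full inhibition. Mean ± SD.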

[3] = Dark toxicity against human HUT78 cells assessed as reduction in cell viability preincubated for 1 hr in dark after 48 hrs by MTT assay; type: cell-based; conditions: read-out: LD50
Procedure, shortened: (§3)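 HUT-78 cells in RPMI 1640 with 10% FBS, 1% HEPES and 1% penicillin-streptomycin were plated at 7.5×10^4 per well and grown 24 h. Dye was added to final 5×10^-8 to 5×10^-7 M, then 1 h in the dark. Plates were kept dark or irradiated with a 633 ± 2 nm dye laser at ~3.2 mW cm^-2 to 0.5, 1.0 or 2.0 J cm^-2. Medium was replaced, 48 h at 37 °C, then MTT read at 570 nm. Triplicate runs; EC50/LD50 by sigmoidal variable-slope fit.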

[4] = Drug extrusion in human CD8 positive cells assessed as change in mean fluorescence intensity at 5 x 10^-8 M preincubated for 20 mins followed by growth in photosensitizer-free media for 30 mins by flow cytometric analysis relative to control; type: cell-based; conditions: 0.5 h, 0.05 µM
[5] = Drug extrusion in SEB-stimulated human CD25 negative cells assessed as mean fluorescence intensity at 5 x 10^-8 M preincubated for 20 mins followed by growth in photosensitizer-free media for 30 mins by flow cytometric analysis relative to control; conditions: 0.5 h, 0.05 µM
[6] = Phototoxicity human CD8 positive cells co-cultured with GFP expressing human HUT78 cells assessed as cell survival at 7.5 x 10^-8 M preincubated 20 mins in photosensitizer media followed by growth in photosensitizer-free media for 30 mins measured 18 hrs after exposure to 5 J/cm2 irradiation by FACS analysis; type: cell-based; conditions: read-out: Survival; procedure, shortened: as §1
[7] = Drug extrusion in human CD3 positive cells assessed as change in mean fluorescence intensity at 5 x 10^-8 M preincubated for 20 mins followed by growth in photosensitizer-free media for 30 mins by flow cytometric analysis relative to control; type: cell-based; conditions: 0.5 h, 0.05 µM
[8] = Drug uptake in SEB-stimulated human CD25 negative cells assessed as mean fluorescence intensity at 5 x 10^-8 M preincubated for 20 mins followed by growth in photosensitizer-free media for 30 mins by flow cytometric analysis relative to control; conditions: 0.5 h, 0.05 µM
HuT78 [9] = assay: Phototoxicity against human HUT78 cells assessed as reduction in cell viability preincubated for 1 hr in dark at 5 x 10^-8M before exposure to 0.5 to 2 J/cm2 irradiation after 48 hrs by MTT assay; type: functional, cell-based; procedure, shortened: as §3
[10] = Drug extrusion in human CD4 positive cells assessed as change in mean fluorescence intensity at 5 x 10^-8 M preincubated for 20 mins followed by growth in photosensitizer-free media for 30 mins by flow cytometric analysis relative to control; type: cell-based; conditions: 0.5 h, 0.05 µM
[11] = Phototoxicity human CD3 positive cells co-cultured with GFP expressing human HUT78 cells assessed as cell survival at 7.5 x 10^-8 M preincubated 20 mins in photosensitizer media followed by growth in photosensitizer-free media for 30 mins measured 18 hrs after exposure to 5 J/cm2 irradiation by FACS analysis; type: cell-based; conditions: read-out: Survival; procedure, shortened: as §1
ABCB1 [12] = assay: Permeability from apical to basolateral side in dog MDCK2-MDR1 cells expressing ABCB1 at 5 uM after 30 mins in absence of compound 15 by LC-MS/MS analysis; type: ADME, cell-based, Canis lupus familiaris, MDCK-II; conditions: MDCK-MDR1, read-out: permeability; procedure, shortened: as §2
ABCB1 [13] = assay: Permeability from apical to basolateral side in dog MDCK2-MDR1 cells expressing ABCB1 at 5 uM after 30 mins in presence of compound 15 by LC-MS/MS analysis; type: ADME, cell-based, Canis lupus familiaris, MDCK-II; conditions: MDCK-MDR1, with compound 15 (concentration not stated), read-out: permeability; procedure, shortened: as §2
HuT78 [14] = conditions: human, hut78, 0.5 h, 0.075 µM
[15] = Phototoxicity human CD4 positive cells co-cultured with GFP expressing human HUT78 cells assessed as cell survival at 7.5 x 10^-8 M preincubated 20 mins in photosensitizer media followed by growth in photosensitizer-free media for 30 mins measured 18 hrs after exposure to 5 J/cm2 irradiation by FACS analysis; type: cell-based; conditions: read-out: Survival; procedure, shortened: as §1
ABCB1 [16] = assay: Passive permeability in dog MDCK2-MDR1 cells expressing ABCB1 at 5 uM after 30 mins in presence of compound 15 by LC-MS/MS analysis; type: ADME, cell-based, Canis lupus familiaris, MDCK-II; conditions: MDCK-MDR1, with compound 15 (concentration not stated), read-out: permeability; procedure, shortened: as §2
[17] = Drug uptake in SEB-stimulated human CD25 positive cells assessed as mean fluorescence intensity at 5 x 10^-8 M preincubated for 20 mins followed by growth in photosensitizer-free media for 30 mins by flow cytometric analysis relative to control; conditions: 0.5 h, 0.05 µM
[18] = Drug uptake in human HUT78 cell mitochondria by MTG-based bright field microscopic analysis; type: ADME
Procedure, shortened: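 HUT-78 cells (5×10^5 in 0.5 mL medium) were incubated 15 min with 2×10^-7 M dye together with 5×10^-7 M MitoTracker Green. They were centrifuged and analysed by ImageStream imaging flow cytometry, with MTG excited at 488 nm (480–560 nm channel) and dye excited at 561 nm (642–745 nm channel). Colocalisation was given as the bright detail similarity score, mean ± SD over cells.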

HuT78 [19] = assay: Drug uptake in GFP expressing human HUT78 cells co-cultured with non-stimulated human PBMC cells assessed as change in mean fluorescence intensity at 7.5 x 10^-8 M after 20 mins followed by growth in photosensitizer-free media for 30 mins by flow cytometric analysis relative to control; type: cell-based; conditions: hut78, 0.5 h, 0.075 µM
HuT78 [20] = conditions: human, hut78, 0.5 h, 0.075 µM; remark: listed apart in the source
HuT78 [21] = assay: Phototoxicity against human HUT78 cells assessed as reduction in cell viability preincubated for 1 hr in dark before exposure to 1 J/cm2 irradiation after 48 hrs by MTT assay; type: functional, cell-based; conditions: for EC50: HuT78, light or radiation study; procedure, shortened: as §3
[22] = Drug extrusion in SEB-stimulated human CD25 negative cells assessed as change in mean fluorescence intensity at 5 x 10^-8 M preincubated for 20 mins followed by growth in photosensitizer-free media for 30 mins by flow cytometric analysis relative to control; conditions: 0.5 h, 0.05 µM
ABCB1 [23] = assay: Permeability from basolateral to apical side in dog MDCK2-MDR1 cells expressing ABCB1 at 5 uM after 30 mins in presence of compound 15 by LC-MS/MS analysis; type: ADME, cell-based, Canis lupus familiaris, MDCK-II; conditions: MDCK-MDR1, with compound 15 (concentration not stated), read-out: permeability; procedure, shortened: as §2
[24] = Drug extrusion in SEB-stimulated human CD25 positive cells assessed as mean fluorescence intensity at 5 x 10^-8 M preincubated for 20 mins followed by growth in photosensitizer-free media for 30 mins by flow cytometric analysis relative to control; conditions: 0.5 h, 0.05 µM
[25] = Drug extrusion in SEB-stimulated human CD25 positive cells assessed as change in mean fluorescence intensity at 5 x 10^-8 M preincubated for 20 mins followed by growth in photosensitizer-free media for 30 mins by flow cytometric analysis relative to control; conditions: 0.5 h, 0.05 µM

Structure (SMILES): O=C(c1ccc(C2=c3cc4c5c(c3[Se]c3c2cc2c6c3CCCN6CCC2)CCC[N+]=5CCC4)s1)N1CCCCC1.[Cl-]
- viability at 0.075 µM (HuT78 [1]): 3.9%
- Papp B→A at 0.5 h, 5 µM (ABCB1 [2]): 7.8 ×10⁻⁶ cm/s
- CC50 at 48 h [3]: 730 nM
- Activity [4]: 69%
- Flu intensity [5]: 580 a.u.
- viability at 18 h, 0.075 µM [6]: 78%
- Activity [7]: 54.6%
- Flu intensity [8]: 1450 a.u.
- Activity (HuT78 [9]): Active
- Activity [10]: 59.1%
- viability at 18 h, 0.075 µM [11]: 62.1%
- Papp A→B at 0.5 h, 5 µM (ABCB1 [12]): 0.21 ×10⁻⁶ cm/s
- Papp A→B at 0.5 h, 5 µM (ABCB1 [13]): 0.024 ×10⁻⁶ cm/s
- Flu intensity (HuT78 [14]): 6800 a.u.
- viability at 18 h, 0.075 µM [15]: 63.3%
- Papp at 0.5 h, 5 µM (ABCB1 [16]): 0.2 ×10⁻⁶ cm/s
- Flu intensity [17]: 7510 a.u.
- Drug uptake [18]: Active
- Activity (HuT78 [19]): 55.7%
- Flu intensity (HuT78 [20]): 4500 a.u.
- Activity (HuT78 [21]): Dose-dependent effect
- EC50 (HuT78 [21]): 70 nM
- Activity [22]: 59.8%
- Papp B→A at 0.5 h, 5 µM (ABCB1 [23]): 0.48 ×10⁻⁶ cm/s
- Flu intensity [24]: 4500 a.u.
- Activity [25]: 39.9%

Structure (SMILES): S=C(c1ccc(C2=c3cc4c5c(c3[Se]c3c2cc2c6c3CCCN6CCC2)CCC[N+]=5CCC4)s1)N1CCCCC1.[Cl-]
- viability at 0.075 µM (HuT78 [1]): 0%
- Papp B→A at 0.5 h, 5 µM (ABCB1 [2]): 1.8 ×10⁻⁶ cm/s
- CC50 at 48 h [3]: 1080 nM
- Activity [4]: 59.2%
- Flu intensity [5]: 16600 a.u.
- viability at 18 h, 0.075 µM [6]: 11.3%
- Activity [7]: 33.1%
- Flu intensity [8]: 25500 a.u.
- Activity (HuT78 [9]): Active
- Activity [10]: 36.1%
- viability at 18 h, 0.075 µM [11]: 5.8%
- Papp A→B at 0.5 h, 5 µM (ABCB1 [12]): 0.03 ×10⁻⁶ cm/s
- Papp A→B at 0.5 h, 5 µM (ABCB1 [13]): 0.051 ×10⁻⁶ cm/s
- Flu intensity (HuT78 [14]): 81000 a.u.
- viability at 18 h, 0.075 µM [15]: 1.5%
- Papp at 0.5 h, 5 µM (ABCB1 [16]): < 0.1 ×10⁻⁶ cm/s
- Flu intensity [17]: 83300 a.u.
- Drug uptake [18]: Active
- Activity (HuT78 [19]): 28.1%
- Flu intensity (HuT78 [20]): 66000 a.u.
- Activity (HuT78 [21]): Dose-dependent effect
- EC50 (HuT78 [21]): 35 nM
- Activity [22]: 35.2%
- Papp B→A at 0.5 h, 5 µM (ABCB1 [23]): 0.057 ×10⁻⁶ cm/s
- Flu intensity [24]: 69000 a.u.
- Activity [25]: 16.8%
